From PubChem BioAssay
Rpn11 block: Rpn11 (PSMD14) deubiquitinase inhibitors, primary screen, biochemical, fluorescence polarization, uHTS; 26S proteasome non-ATPase regulatory subunit 14 (Homo sapiens), O00487; human 26S proteasome, Ub4-pepOG fluorescence polarization; 20S core pre-blocked with epoxomicin; inhibition, % at 20 µM; 0.59% of 360,000 active;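 active = inhibition at 20 µM, scaled to each plate's controls, above about 33%, limit read from the data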
SENP1 FRET inh: human SENP1 catalytic domain inhibitors, primary screen, biochemical, FRET, uHTS; 0.21% of 360,000 active; AID 624204, 2012; inhibition, % at 10 µM; Sentrin-specific protease 1 (Homo sapiens), Q9P0U3; recombinant SENP1 catalytic domain, CyPet-SUMO1-YPet FRET cleavage;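 active = inhibition at least 30% at 10 µM, raw YFP signal under a set limit, fluorescence ratio 0.5 to 1.5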;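 also: 0% = enzyme with DMSO and 100% = no enzyme wells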
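system = hSENP1 catalytic domain, recombinant | reagent = SFCypet-SUMO1-SFYpet substrate at 25 nM | doses = one dose per compound, 10 µM, 0.5% DMSO | incubation = enzyme reaction for 50 min at room temperature, dark | measured by = FRET, CFP and YFP emission | controls = no-enzyme low, enzyme-DMSO high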
TPT1 inh: Candida albicans TPT1 enzyme inhibitors, primary screen, biochemical, fluorescence polarization; tRNA 2'-phosphotransferase TPT1 (Candida albicans SC5314); recombinant caTPT1, FP RNA substrate dephosphorylation; inhibition, % at 5 µM; 0.81% of 300,000 active; AID 1962, 2009;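 active = inhibition above the mean of all tested compounds plus 3 SD, set per screening campaign, cut at about 24% in these data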;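 also: plate controls were DMSO alone for no effect and ferristatin control at 100 nM for full effect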
HNF4A DNA FP: change in binding of human HNF4A to DNA, primary screen, biochemical, fluorescence polarization, FITC-DNA; Hepatocyte nuclear factor 4-alpha (Homo sapiens), P41235; 1 h; activity change, % at 10 µM; 0.3% of 360,000 active; in the data active = activity change above about 30%, passing the limit was not always enough
CSN deneddyl inh: inhibitors of CSN-mediated cullin deneddylation, primary screen, biochemical, fluorescence polarization, uHTS. inhibition, % at 12.5 µM. 0.38% of 360,000 active. COP9 signalosome complex subunit 5 (Homo sapiens), Q92905. Purified CSN, SCF-Nedd8-OG deneddylation;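 active = pattern-corrected inhibition above about 35%, with an unprinted fluorescence ratio check between 0.5 and 1.5, limit read from the data, passing the limit was not always enough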;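 also: 0% = enzyme with substrate and 100% = substrate without enzyme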
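assay system = purified human Csn5 enzyme expressed in HEK293T cells | amount = 0.24 nM enzyme | buffer or medium = Tris/NaCl/DTT buffer, pH 7.5 | reagent = 10 nM SCFSkp2-Nedd8OG | compound = one concentration, 12.5 µM, 0.25% DMSO | times = 90 min reaction at room temperature | signal = FP | read-out basis = % inhibition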
Rpn11 inh conf: Rpn11 (PSMD14) deubiquitinase inhibitors, confirmation, biochemical, fluorescence polarization, single concentration | shares compounds with Rpn11 block | purified human 26S proteasome, Ub4-pepOG fluorescence polarization; proteasome pretreated with epoxomicin | inhibition, % at 20 µM | 29% of 1,900 active | AID 602318, 2012
MMP-2 counter: MMP-2 enzyme inhibition, confirmation, counter-screen for RPN11 inhibitor project, biochemical, fluorescence, single concentration. shares compounds with Rpn11 block. recombinant MMP-2, FRET peptide cleavage fluorescence. inhibition, % at 20 µM. 4% of 1,900 active. AID 602330, 2012;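 also: human MMP-2 activated beforehand with APMA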
Thrombin inh: bovine thrombin protease inhibition, confirmation, counter-screen for Rpn11 inhibitor project, biochemical, fluorescence polarization, single concentration | shares compounds with Rpn11 block | bovine thrombin cleavage of Ub4-pepOG | inhibition, % at 20 µM | 13% of 1,900 active;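 active = mean inhibition at least 40% at 20 µM, or signal 3 deviations below plate average, so some actives read negative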;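 also: plate controls were thrombin with DMSO for no effect and buffer wells lacking thrombin for full effect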
Target sequence (P00735 whole entry, looked up): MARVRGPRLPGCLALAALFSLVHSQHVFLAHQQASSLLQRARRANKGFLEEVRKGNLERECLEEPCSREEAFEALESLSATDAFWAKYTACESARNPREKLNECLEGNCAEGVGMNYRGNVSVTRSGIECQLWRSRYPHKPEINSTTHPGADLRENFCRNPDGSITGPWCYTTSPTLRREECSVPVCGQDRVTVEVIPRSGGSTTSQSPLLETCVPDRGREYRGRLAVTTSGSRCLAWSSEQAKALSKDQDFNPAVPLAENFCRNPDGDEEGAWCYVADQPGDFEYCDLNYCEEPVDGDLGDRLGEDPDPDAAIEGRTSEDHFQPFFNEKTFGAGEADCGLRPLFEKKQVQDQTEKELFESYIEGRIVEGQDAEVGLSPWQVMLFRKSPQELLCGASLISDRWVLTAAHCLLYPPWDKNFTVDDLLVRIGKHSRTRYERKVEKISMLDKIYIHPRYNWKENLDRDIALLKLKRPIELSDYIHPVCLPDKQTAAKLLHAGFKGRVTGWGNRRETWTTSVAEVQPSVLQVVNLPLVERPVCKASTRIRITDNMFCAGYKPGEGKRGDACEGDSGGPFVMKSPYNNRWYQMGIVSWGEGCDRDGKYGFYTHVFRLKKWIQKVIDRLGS
* marks the source's active call; other numbers are inactive results; / = no result shown; + = active, no number. Shown are actives, neighbours in structure and some others; about 1.6% of the full set was active somewhere. Rule as the data show it, unless noted: active = inhibition above about 40%; inactive = the rest.

SMILES	Rpn11 block	SENP1 FRET inh	TPT1 inh	HNF4A DNA FP	CSN deneddyl inh	Rpn11 inh conf	MMP-2 counter	Thrombin inh
Cc1nn(CCCC(=O)NCCCN2CCN(C)CC2)c(=O)c2c1sc1ccccc12	-6	-6	-5	4	0	/	/	/
O=C(O)C(c1ccccc1)N1C(=O)/C(=C\c2ccc(O)c(O)c2)SC1=S (centres undefined)	85*	9	13	-3	129	61*	31	48*
COC(=O)[C@]12CCCCC=C1N(Cc1ccc3c(c1)OCO3)C(=O)[C@H](CC(=O)N1CCSCC1)C2	/	3	/	0	-2	/	/	/
OC(c1cc(F)cc(Cl)c1)c1ncc(-c2ccccc2C(F)(F)F)[nH]1 (centres undefined)	3	0	/	19	3	/	/	/
O=C(COc1ccc(F)cc1Br)Nc1ccccc1N1CCOCC1	-4	-1	/	-5	0	/	/	/
NCc1csc(NC(=O)Nc2cccc(C(F)(F)F)c2)n1	8	-2	/	2	3	/	/	/
O=C(CCl)NCCN1C(=O)S/C(=C\c2cccnc2)C1=O	46*	0	1	12	62*	53*	23	-11
CCN(CC)CCOC(=O)c1ccc(N/C=C(/C#N)c2nc(-c3ccc(OC)cc3)cs2)cc1	59*	-11	6	238	137*	55*	-144	77*
COc1ccc(C#Cc2ccc3c(c2)O[C@@H](CN(C)C(=O)Nc2cccc(OC)c2)[C@H](C)CN([C@@H](C)CO)S3(=O)=O)cc1	47*	-44	/	5	9	41*	-41	38
O=c1c(Cl)c(N/N=C/c2ccc(Br)cc2)cnn1-c1ccccc1	96*	-1	-3	12	19	47*	-26	13
CN1CCN(Cn2cc(/C=C/C(=O)c3ccccc3)c3ccccc32)CC1	15	-22	17	1	1	/	/	/
CCC(C)Oc1ccc(/C=C/c2[nH]c(=O)[nH]c(=O)c2[N+](=O)[O-])cc1OC (centres undefined)	2	-5	5	-3	6	/	/	/
COC(=O)c1ccc(Oc2nc(C(N)=O)cc(-c3ccccc3)n2)cc1	68*	2	0	7	24	35	1	-6
CC(=O)N1C[C@H]2CON(C)[C@H]2C[C@H]1c1cccc(-c2ccc(C#N)cc2)c1	1	1	/	-8	-1	/	/	/
N/C(=N\OC(=O)c1cccc2ccccc12)c1cccc([N+](=O)[O-])c1	81*	2	-5	10	13	13	32	-6
COCC(C)n1c(SC(C)C(=O)NC2CCCCC2C)nc2ccccc2c1=O (centres undefined)	10	1	2	0	1	/	/	/
O=C(Nc1ccc(Cl)c([N+](=O)[O-])c1)ONC1=NCCCCC1	8	3	0	2	-12	/	/	/
CCOc1cc(/C=C(\C#N)C(=O)Nc2cccc(C(=O)O)c2)ccc1OCc1ccc(Br)cc1	107*	-3	-4	-5	22	-11	-7	-4
COc1ccc(C(=O)CSc2nnc(NC(=O)C3CC(=O)N(c4ccccc4)C3)s2)cc1 (centres undefined)	44*	0	4	4	-3	13	2	-4
O=C(c1ccc2c3c(cccc13)CC2)C1CCCN(Cc2cccnc2)C1 (centres undefined)	37*	-8	3	1	-1	-10	1	-17
O=C(Nc1ccc2c(c1)nc1n2CCOC1)C1CCCCC1	+	-2	-5	0	1	0	-22	-9
CCCCN=c1scc(-c2ccc3c(c2)NC(=O)CO3)n1N=C1CCCC1	55*	-47	10	10	0	42*	16	28
C#CCOCCOCCOCCNc1nc(N2CCN(C(=O)CCCCCCCCCCNC(=O)[C@H](CCCCN)n3cc(C[C@@H](C)CC)nn3)CC2)nc(N2CCN(C(=O)CCCCCCCCCCNC(=O)[C@H](CCCCN)n3cc(C[C@@H](C)CC)nn3)CC2)n1	87*	-5	-1	187	106*	45*	-56	29
CCOC(=O)N1CCc2c(sc3c2C(=O)NC(c2ccccc2)N3)C1 (centres undefined)	14	-52	1	6	5	/	/	/
COc1ccc(-c2noc3c2-c2nc(-c4cccc(C)c4)sc2CC3)cc1	-5	1	-3	-2	2	/	/	/
SMILES	Rpn11 block	SENP1 FRET inh	TPT1 inh	HNF4A DNA FP	CSN deneddyl inh	Rpn11 inh conf	MMP-2 counter	Thrombin inh
CC12CCC(C/C1=N/O)C2(C)CBr (centres undefined)	32*	1	-6	-8	4	-14	-51	-17
Cc1ccc(C(=O)COC(=O)c2cc(=O)[nH]c3ccccc23)cc1C	100*	1	-6	-2	20	59*	13	4
CC(C)c1ccccc1NC(=O)COC(=O)CCN1C(=O)/C(=C\C=C\c2ccccc2)SC1=S	/	-5	17	10	31	/	/	/
CCCCCCCC/C=C\CCCCCCCC(=O)O	13	3	0	-7	20	/	/	/
NC(=O)C(=O)N/N=C/c1c2ccccc2cc2ccccc12	41*	-30	-2	106	77	12	-31	-9
CCOC(=O)C1=CC[C@@H](c2ccccc2)N(S(=O)(=O)c2ccc(C)cc2)[C@H]1C=C(C)C	9	-1	/	1	4	/	/	/
O=C(O)CSc1ncnc2scc(-c3ccccc3)c12	1	1	1	5	1	/	/	/
O=C(CN1CCCc2ccccc21)N/N=C/c1ccccc1	66*	-16	17	3	-8	10	-13	-5
CCc1c(Cl)nc(N)nc1Nc1ccccc1C	76*	1	/	25	0	-31	-14	-19
FC(F)(F)C(F)(F)C(F)(F)c1nnc2ccc(N3CCOCC3)nn12	92*	0	-1	2	1	-10	-20	-10
O=C(Nc1nc(-c2nc3ccccc3s2)cs1)c1ccco1	191*	-5	2	27	9	140*	18	24
